Laboratory results reported in ChEMBL document CHEMBL1127694, “N-(acyloxyalkyl)pyridinium salts as soluble prodrugs of a potent platelet activating factor antagonist” (J Med Chem, 1994).

Tests used:
Oryctolagus cuniculus = species: Oryctolagus cuniculus; assay: Inhibitory activity was determined in PAF-induced serotonin release from rabbit platelets; type: functional
Rattus norvegicus [1] = assay: In vivo potency for complete inhibition of LPS-induced intestinal damage in rat by intravenous administration; type: functional
Method in brief: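 Sprague–Dawley rats, 200–225 g. Compound or vehicle (25 mM sodium acetate, pH 4) given i.v. via tail vein, then LPS 25 mg/kg 30 min later. Rats killed 30 min after LPS; luminal rinse of a 15 cm intestinal segment from the duodenum assayed for hemoglobin by hemoglobinometer against standards.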

Rattus norvegicus [2] = assay: In vivo potency for inhibition of LPS-induced hypotension in rat by intra arterial (i.a.) administration; type: functional
Method in brief: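 Rats recovered ≥1 h after surgery; baseline arterial pressure normalized to 100 mmHg. Compound given intraarterially in DMSO/PEG 400/45% hydroxypropyl-β-cyclodextrin/0.9% saline (2.5:20:30:47.5) 15 min before an i.a. bolus of E. coli LPS 0111:B4, 25 mg/kg in PBS pH 7.4. Pressure read every 1 min. Percent inhibition from area under the pressure–time curve versus vehicle.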

Rattus norvegicus [3] = assay: In vivo potency for inhibition of PAF-induced cutaneous vascular permeability in rat by intravenous administration; type: functional
[4] = Half-life values were derived from the decay rate constant (k) by fitting the concentration and time values to the exponential decay function at pH 7; type: ADME
Method in brief: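 Compounds at 20 μM in 25 mM K2PO4 buffer, pH 7, room temperature; aliquots taken over time and quantified by C18 reverse-phase HPLC (UV 250 nm, external calibration). t1/2 = ln(2)/k, with k from fitting concentration vs time to C = C0e^(-kt).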

[5] = The rate of hydrolytic cleavage in plasma was assessed by incubating compounds (30 uM) at 37 degrees Celsius with human plasma adjusted to pH 7; type: ADME
Method in brief: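 Human plasma brought to pH 7 with K2PO4 (50 mM final), compounds at 30 μM, 37 °C. Timed aliquots quenched with 2 volumes acidified acetonitrile and centrifuged. Supernatant quantified by reverse-phase HPLC at 250 nm. t1/2 from single-exponential decay fit, t1/2 = ln(2)/k.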

Row | Structure (SMILES) | Kb (Oryctolagus cuniculus) [nM] | Dose (Rattus norvegicus [1]) [mg/kg] | ED50 (Rattus norvegicus [2]) [mg/kg] | ED50 (Rattus norvegicus [3]) [mg/kg] | half-life [4] [h] | half-life at 30 µM [5] [h]
1 | CN(C)C(=O)n1cc(C(=O)c2ccn3c2CS[C@@H]3c2cccnc2)c2ccc(-c3ccc(F)cc3)cc21 | 1.1 | 0.1 | 0.01 | 0.006 | – | –
2 | CN(C)C(=O)n1cc(C(=O)c2ccn3c2CS[C@@H]3c2ccc[n+](COC(=O)C(C)(C)C)c2)c2ccc(-c3ccc(F)cc3)cc21.[Cl-] | – | – | – | – | 45.3 | 0.347
3 | CC(OC(=O)C(C)(C)C)[n+]1cccc([C@H]2SCc3c(C(=O)c4cn(C(=O)N(C)C)c5cc(-c6ccc(F)cc6)ccc45)ccn32)c1.[Cl-] (stereo not given in full) | – | – | – | – | 17.6 | 0.518
4 | Cc1oc(=O)oc1C[n+]1cccc([C@H]2SCc3c(C(=O)c4cn(C(=O)N(C)C)c5cc(-c6ccc(F)cc6)ccc45)ccn32)c1.[Cl-] | – | – | – | – | 4.1 | 0.0467
5 | CN(C)C(=O)OC[n+]1cccc([C@H]2SCc3c(C(=O)c4cn(C(=O)N(C)C)c5cc(-c6ccc(F)cc6)ccc45)ccn32)c1.[Cl-] | – | – | – | – | > 167 | > 10
6 | COC(=O)OC[n+]1cccc([C@H]2SCc3c(C(=O)c4cn(C(=O)N(C)C)c5cc(-c6ccc(F)cc6)ccc45)ccn32)c1.[Cl-] | – | – | – | – | 1.6 | 0.0167
7 | CN(C)C(=O)n1cc(C(=O)c2ccn3c2CS[C@@H]3c2ccc[n+](COC(=O)c3ccccc3)c2)c2ccc(-c3ccc(F)cc3)cc21.[Cl-] | – | – | – | – | 8.5 | 0.0167
8 | COC(=O)[C@@H]1CCCN1C(=O)OC[n+]1cccc([C@H]2SCc3c(C(=O)c4cn(C(=O)N(C)C)c5cc(-c6ccc(F)cc6)ccc45)ccn32)c1.[Cl-] | – | – | – | – | 128 | 2.67
9 | CC(=O)OC[n+]1cccc([C@H]2SCc3c(C(=O)c4cn(C(=O)N(C)C)c5cc(-c6ccc(F)cc6)ccc45)ccn32)c1.[Cl-] | – | – | – | – | 9 | 0.0433
